# Assay outcomes: PubChem, The Scripps Research Institute Molecular Screening Center
# rCAG binder: binders of r(CAG) RNA repeats, primary screen, biochemical, fluorescence; inhibition, % at 3 µM; 1.3% of 370,000 active; r(CAG) RNA repeat, TO-PRO-1 dye displacement fluorescence;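 active = inhibition above the plate cutoff, the mean of all test compounds on that plate plus 3 SD, cut at about 35% in these data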;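 note: 0% = DMSO alone and 100% = 100 µM mitoxantrone as full dye displacement; higher means more dye released from RNA so lower well fluorescence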
# HTRA1 inh: HTRA1 serine protease inhibitors, primary screen, biochemical, fluorescence polarization, HTS; recombinant HTRA1, FP-rhodamine activity-based probe; inhibition, % at 5.96 µM; 0.5% of 340,000 active; in the data active = inhibition above about 36%;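 note: 0% = enzyme with DMSO and 100% = wells lacking enzyme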
# SIAE primary: human SIAE inhibitors, primary screen, biochemical, fluorescence polarization, FP-Rh probe, 1536-well HTS; Sialate O-acetylesterase (Homo sapiens), Q9HAT2; AID 1053197, 2014; 0.69% of 370,000 active; SIAE FP-Rh probe binding; inhibition, % at 9.66 µM;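 active = inhibition above a cutoff: mean of compounds within the control limits plus 3 SD of those, cut at about 17% in these data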;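 note: 0% = plate median of compound wells and 100% = probe without SIAE protein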
# Target sequence (Q9HAT2 whole entry, looked up): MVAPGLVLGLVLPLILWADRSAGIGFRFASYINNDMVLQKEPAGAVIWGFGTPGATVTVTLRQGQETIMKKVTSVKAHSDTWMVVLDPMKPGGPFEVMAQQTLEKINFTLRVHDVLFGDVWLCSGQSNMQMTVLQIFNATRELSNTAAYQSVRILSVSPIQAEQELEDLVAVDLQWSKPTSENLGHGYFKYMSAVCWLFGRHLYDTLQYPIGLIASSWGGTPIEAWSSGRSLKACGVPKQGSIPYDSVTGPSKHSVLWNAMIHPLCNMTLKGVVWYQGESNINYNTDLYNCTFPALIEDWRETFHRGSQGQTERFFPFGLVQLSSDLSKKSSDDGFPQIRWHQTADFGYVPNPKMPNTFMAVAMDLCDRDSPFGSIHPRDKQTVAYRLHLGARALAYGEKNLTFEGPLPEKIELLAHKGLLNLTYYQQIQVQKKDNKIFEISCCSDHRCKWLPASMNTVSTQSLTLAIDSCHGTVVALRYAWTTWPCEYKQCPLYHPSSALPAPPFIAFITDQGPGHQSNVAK
# mABHD4 FP: ABHD4 inhibitors, primary screen, biochemical, fluorescence polarization, mouse. (Lyso)-N-acylphosphatidylethanolamine lipase (Mus musculus), Q8VD66. purified mABHD4, FP-Rh probe fluorescence polarization. inhibition, % at 8.92 µM. 0.54% of 370,000 active. AID 720543, 2013;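 active = inhibition exceeding the mean over every tested compound plus 3 SD, cut at about 30% in these data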;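 note: 0% = plate median of compound wells and 100% = S159A mutant with DMSO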
#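 Assay system: Wild-type mouse ABHD4 protein | Medium: HEPES pH 7.0 buffer, 150 mM NaCl, 0.01% Pluronic F-127 | Incubation: Enzyme–compound pre-incubation 45 min, then probe 60 min, both 25 °C | Technique: Fluorescence polarization with parallel and perpendicular emission, 525/598 nm | Evaluation: % inhibition of FP-Rh probe binding versus controls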
# TCR CD3 inh: inhibitors of human TCR-CD3 interaction, primary screen, biochemical, fluorescence, TAMRA-labeled TCR probe | 0.37% of 360,000 active | T-cell receptor (TCR) | inhibition, % at 9.4 µM; in the data active = inhibition above about 19%;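 note: recombinant mutant TCR 2C K166C tagged with TAMRA read by polarization; 0% = receptor in buffer alone and 100% = receptor with positive control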
# SIAE confirm: human SIAE inhibitors, retest, confirmation, biochemical, fluorescence polarization, FP-Rh probe, triplicate | shares compounds with SIAE primary | SIAE FP-Rh activity-based probe | inhibition, % at 9.66 µM | 13% of 2,300 active | AID 1117263, 2014;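 active = mean inhibition of the replicates above the hit cutoff set in the primary screen, cut at about 17% in these data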;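 note: 0% = SIAE with DMSO and probe and 100% = probe without SIAE; inhibitors lower polarization as more probe stays unbound to SIAE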
# Active calls of the source: *; nt = not tested or not shown; ! = not confirmed by another sample. Rows were chosen to be rich in hits. Some 2.5% of all compounds tested hit in one or more screens of this group.
SMILES,rCAG binder,HTRA1 inh,SIAE primary,mABHD4 FP,TCR CD3 inh,SIAE confirm
CC(C)=CCC[C@@]1(C(=O)O)[C@H]2CC=C(CO)[C@@H]1CC/C(C)=C/CC/C(C)=C/C2,6.5,nt,-1.9,-11.7,nt,nt
Cc1ccccc1S(=O)(=O)Nc1nc2ccccc2nc1N1CCOCC1,14.0,-7.7,1.0,2.2,1.0,nt
Cc1[nH]c2ccccc2c1/C=N/Nc1nc2ccccc2[nH]1,12.0,nt,32.3*,24.2,-1.5,36.8*
O=C(CC1SC(=O)N(c2ccccc2)C1=O)Nc1ccccc1 (centres undefined),26.4,-0.3,26.0*,1.7,-7.5,0.9
COc1cc(N)c(Cl)cc1Cl,-0.6,nt,-0.5,3.0,4.6,nt
O=C(Cc1csc(NC(=O)c2ccc(F)cc2)n1)NO,2.5,14.3,24.3*,1.9,3.7,17.0
Cc1ccc(C(=O)N/C(=C\c2ccccc2)C(=O)NCC2CCCO2)cc1 (centres undefined),2.8,-1.6,-3.9,-1.3,-2.0,nt
OCC[C@@H]1C[C@H](O)[C@@H](O)[C@]2(CCCCO2)O1,7.1,4.9,4.0,1.2,-2.9,nt
CN(CCn1ccnc1)C(=O)CC1C(=O)NCCN1Cc1ccccc1C(F)(F)F (centres undefined),-4.9,-1.7,24.4*,-0.6,4.6,-0.7
Nc1sccc1C(=O)NCCN1CCOCC1,1.1,nt,19.1*,10.8,0.3,2.4
CC(=O)N1c2ccccc2[C@@H](C)[C@@H]1C,0.5,3.7,4.3,6.2,6.5,nt
O=C(NNC(=O)c1ccc2c(=O)n3c(nc2c1)CCC3)c1ccc(F)cc1,0.9,2.3,22.9*,2.0,-1.3,2.9
COc1ccc(NC(=O)CSc2nncn2C)cc1OC,-1.0,3.3,32.6*,-6.1,5.9,-0.1
CC(=O)c1cccc(N(C(=O)CNC(=O)c2ccco2)C(C(=O)NC2CCCC2)c2ccc(C)o2)c1 (centres undefined),-4.6,0.6,0.5,-0.9,2.9,nt
CCC(=O)N(Cc1cc(=O)[nH]c2ccccc12)c1ccc(C)cc1,1.9,3.2,2.5,-4.4,-3.8,nt
CC(/C=C1\SC(=O)N(CCCC(=O)O)C1=O)=C\c1ccccc1,9.9,3.3,9.6,4.6,0.8,nt
CCC(C)(C)C1CCC(=NNc2nc3ccccc3[nH]2)CC1 (centres undefined),-0.6,27.2,11.5,20.2,-5.0,nt
O=C(NC1=C(Nc2ccc(Cl)cc2)C(=O)c2ccccc2C1=O)c1ccccc1,1.3,19.3,-11.2,16.3,-5.6,nt
Cc1ccc(C2CCC3(CCC(=O)N3CCOC(=O)Nc3ccc(F)cc3)CC2)cc1 (centres undefined),10.2,nt,18.5*!,-16.4,nt,-12.0
Clc1ccc(-c2csc(N3CCOCC3)n2)cc1,-0.2,2.6,1.2,5.6,7.7,nt
O=C(N/N=C/c1ccc2c(c1)OCO2)c1ccc(COCC(F)(F)C(F)F)cc1,nt,-5.2,nt,nt,nt,nt
CN(Cc1ccccc1Br)C(=O)CN1C(=O)NC2(CCCCCC2)C1=O,0.7,-6.6,19.3*,-1.1,-1.2,3.3
CCOc1ccccc1NC(=O)N1CCc2ccccc2C1,-5.3,7.7,18.0*,-1.0,-0.3,-0.6
Cc1ccc(Cn2cccc2/C=N/NC(=S)Nc2ccc(C)cc2)cc1,5.1,-9.2,2.1,6.5,3.5,nt
Cc1[nH]c2ccccc2c1/C=N/Nc1nc(N2CCCCC2)nc(N2CCCCC2)n1,-1.7,2.8,17.9*,20.8,1.0,6.5
SMILES,rCAG binder,HTRA1 inh,SIAE primary,mABHD4 FP,TCR CD3 inh,SIAE confirm
CCC(C(=O)NCC1CCCO1)N(Cc1ccc(F)cc1)C(=O)CNS(=O)(=O)c1ccccc1 (centres undefined),-5.1,-2.2,-2.2,6.5,6.0,nt
Nc1ccc(N=Nc2ccccc2)c(N)n1,5.2,15.1,9.4,16.3,-3.1,nt
Cc1sc(NC(=S)Nc2ccc(F)cc2)c(C(N)=O)c1C,6.6,-3.6,17.4*,2.0,1.1,5.4
CC(=O)C(C(C)=O)c1cc(NS(=O)(=O)c2ccccc2)ccc1NS(=O)(=O)c1ccccc1,9.7,-10.8,0.6,-6.7,0.7,nt
COc1ccc(C(=O)Cn2nc(CNc3ccc(Br)cc3)[n+]3c2CCCCC3)cc1,8.2,10.8,-2.3,13.6,-7.8,nt
NC(=O)c1nsc(C(=O)N(Cc2ccccc2Cl)C(C(=O)NCC2CCCO2)c2ccc(O)cc2)c1N (centres undefined),-0.4,-0.6,19.7*,-0.4,-1.0,-0.3
COC(=O)c1cn(-c2ccc(F)cc2)c(=O)c2ccccc12,-2.1,-1.8,18.0*,3.2,-0.2,5.6
Cc1c(O)ccc(/C(Cc2ccc3ccccc3n2)=N\N)c1O,11.9,1.2,9.5,-5.7,-3.9,nt
CCCCCC(=O)Nc1ccc2oc(-c3cncc(Br)c3)nc2c1,0.0,-5.3,36.4*,-2.3,3.7,-4.6
CC1CCN(C(=O)CCC(=O)N2CC(C)Oc3ccccc32)CC1 (centres undefined),-0.3,-0.5,2.9,-13.5,-3.6,nt
Cc1csc(Nc2ccc(Cl)cc2)n1,-0.8,-1.5,19.0*,-1.9,2.6,0.7
CCN1CCN(C(=O)C2CC(c3ccc(F)cc3)=NO2)CC1 (centres undefined),4.8,-4.5,-0.3,4.8,7.9,nt
CN(C(=O)c1ccc(OC2CCN(C(=O)c3cccnc3)CC2)cc1)C1CCCCC1,-7.9,3.1,24.5*,-3.1,6.7,4.2
O=C1c2c(O)cccc2Cc2cccc(O)c21,6.7,4.0,3.4,6.9,6.2,nt
CC(c1ccon1)N(C)Cc1cn[nH]c1-c1ccc(F)cc1F (centres undefined),-4.2,0.0,11.9,-5.8,0.6,nt
CC1(C(=O)NS(=O)(=O)c2ccccc2)CCN1C(=O)C1(c2ccc(Cl)cc2)CCC1 (centres undefined),27.1,nt,-1.4,1.0,-5.4,nt
CC1=NN(c2ccc(C(=O)O)c(N)c2)C(=O)C1,1.5,3.9,17.6*,18.4,0.4,3.1
CN(C(=O)c1cccc(N2C(=O)C3C4C=CC(C4)C3C2=O)c1)C1CCCCC1 (centres undefined),-5.9,5.9,18.8*,-0.8,4.2,2.5
CCCn1cnnc1CNC(=O)[C@@H](Cc1ccccc1)NC(=O)[C@H]1O[C@@H](n2ccc(=O)[nH]c2=O)[C@H](O)[C@@H]1O,1.3,nt,29.6*,5.6,5.3,35.0*
CS(=O)(=O)N(CC(=O)NCCSC1CCCCC1)c1ccccc1,-6.7,-5.2,-6.3,-4.4,6.3,nt
COc1ccccc1C(=O)N1CCN(C(=O)[C@H]2O[C@@H](n3cnc(C(N)=O)n3)[C@H](O)[C@@H]2O)CC1,-0.3,nt,19.0*,0.2,0.9,13.1
